From ChEMBL document CHEMBL1125898, “Synthesis and biological activity of 2'-deoxy-4'-thio pyrimidine nucleosides” (J Med Chem, 1991) come the findings set out here.

One assay deals with CCRF-CEM. Kind of assay: The concentration required to inhibit cell growth to 50% of untreated controls in human T-cell leukemia CCRF-CEM cells. Type of assay: functional, cell-based.
Assay [1] concerns HEp-2. Kind of assay: The concentration required to produce a 50% inhibition of clone formation in human epidermoid carcinoma H-Ep-2 cells. Type of assay: functional, cell-based.
Assay [2] has as its system L1210. Kind of assay: The concentration required to produce a 50% reduction in the rate of cell proliferation in murine leukemia L1210 cells. Type of assay: functional, cell-based. The note with it: Mus musculus.
Assay [3] concerns HEp-2. Put plainly: The concentration required to produce a 50% inhibition of clone formation in human epidermoid carcinoma H-Ep-2 cells; NA=no cytotoxicity at 160 uM. Type of assay: functional, cell-based. Summed up:
(§1)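 Highest concentration tested was 160 μM. IC50 is the concentration giving a 50% inhibition of clone formation (H-Ep-2) or a 50% reduction in the rate of cell proliferation (L1210).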

Assay [4] concerns L1210. Kind of assay: The concentration required to produce a 50% reduction in the rate of cell proliferation in murine leukemia L1210 cells; NA=no cytotoxicity at 160 uM. Type of assay: functional, cell-based, Mus musculus. Summed up: as §1

For orientation: IC50 means the concentration at which inhibition is half-maximal. Low readings indicate inhibition by little substance, high ones a need for much substance.

For the molecule `Nc1ccn(C2C[C@H](O)[C@@H](CO)S2)c(=O)n1` (stereo not given in full), the values for the IC50 with CCRF-CEM, in the assay with HEp-2 [1] and in the assay on L1210 [2] were 3500 nM, less than 200 nM and 1000 nM, respectively.

Consider `Cc1cn([C@H]2C[C@H](O)[C@@H](CO)S2)c(=O)[nH]c1=O` [4'-THIOTHYMIDINE], for which the IC50 was found to be 670 nM with CCRF-CEM, 140 nM with HEp-2 [1] and 120 nM in the assay on L1210 [2].

Turning to `Cc1cn([C@@H]2C[C@H](O)[C@@H](CO)S2)c(=O)[nH]c1=O`, the half-maximal inhibitory concentration (IC50) is 25000 nM with HEp-2 [1] and 66000 nM in the assay with L1210 [2].

Regarding `O=c1ccn([C@H]2C[C@H](O)[C@@H](CO)S2)c(=O)[nH]1`, the IC50 in the assay with CCRF-CEM amounted to 4000 nM; in the assay with HEp-2 [1], 2100 nM; in the assay on L1210 [2], 2700 nM.

Turning to `O=c1ccn(C2CC(O)C(CO)S2)c(=O)[nH]1` (stereo not given), the IC50 result in the assay on HEp-2 [3] and in the assay on L1210 [4] was “Not Active” in each case.

Take `Nc1ccn([C@H]2C[C@H](O)[C@@H](CO)S2)c(=O)n1` [4'-THIO-2'-DEOXYCYTIDINE]: the IC50 in the assay with HEp-2 [1] was less than 200 nM; in the assay with L1210 [2], 1200 nM.
